Assay outcomes as filed in PubChem.
Rows were chosen to be rich in hits. Some 11% of all compounds tested hit in one or more screens of this group.
S1P3 ag = activates the human S1P3 receptor | S1P3 NFAT-BLA reporter cells, agonism, FRET ratio; relative to 1 µM S1P, basal subtracted | Q99500 | 0.1% of 60,000 active | activation, % at 4.5 µM;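 active = activation above the screen-wide mean plus 3 SD, cut at about 4.5% in these data, passing the limit was not always enough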
Target sequence (Q99500 whole entry, looked up): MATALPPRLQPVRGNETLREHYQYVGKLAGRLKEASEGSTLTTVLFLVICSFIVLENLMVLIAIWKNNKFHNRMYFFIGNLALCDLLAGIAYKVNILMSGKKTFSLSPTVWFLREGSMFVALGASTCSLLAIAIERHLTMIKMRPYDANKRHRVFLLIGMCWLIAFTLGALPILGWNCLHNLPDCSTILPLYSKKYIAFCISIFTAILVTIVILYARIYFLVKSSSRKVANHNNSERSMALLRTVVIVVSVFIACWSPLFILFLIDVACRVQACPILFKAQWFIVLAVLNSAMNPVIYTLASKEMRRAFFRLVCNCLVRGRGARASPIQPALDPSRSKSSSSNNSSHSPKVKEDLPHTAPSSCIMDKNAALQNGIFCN
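Assay system: stable CHO line with human S1P3, Gα16, NFAT-BLA reporter; Detection: FRET β-lactamase substrate fluorescence, excitation 405 nm, 460/535 nm emission ratio, background-subtracted; Read-out: percent activation versus median 1 µM S1P response, basal-subtracted, per plate; Incubation: cells plated overnight, compound 4 h 37 °C, substrate 2 h RT.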
D1 mod = D1 dopamine receptor (human) allosteric modulation; P21728; HEK293 D1, CRE-luciferase, dopamine EC30 potentiation; actives deviate in either direction; B-score at 10 µM; 5.9% of 58,000 active; AID 641;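 active = luminescence count or its row- and column-corrected plate score outside the 99.7% band of the plate's sample wells, on either side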
M1 antag = antagonists of rat M1 muscarinic receptor; P08482; CHO-M1 cells, Fluo-4 calcium, ACh EC80 antagonist mode; stronger effect = lower value; B-score at 10 µM; 3.4% of 64,000 active; AID 628;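 active = calcium fluorescence response, raw or row-and-column corrected B-score, differing from the plate sample mean either way at a set confidence level, mostly lower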
M1 agonist = M1 muscarinic receptor agonism | CHO-M1 cells, Fluo-4 calcium fluorescence, agonist mode; stronger effect = higher value | B-score at 10 µM | 3% of 64,000 active;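 active = fluorescence rise, raw or as B-score row- and column-corrected plate score, outside the 99.7% band of its plate's samples, either direction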
TNAP act DEA = human TNAP activation, intermediate phosphate acceptor. P05186. purified TNAP, CDP-star luminescence, 100 mM DEA, 30 min; stronger effect = higher value; scale: 0 levamisole-inhibited, 1 vehicle-only enzyme. activation factor at 20 µM. 64,000 tested, under 10 active. AID 813;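 active = activation factor of at least 2 at 20 µM, relative to controls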
S1P1 ag pot = activates or potentiates agonism at human S1P1 receptor; S1P1 CRE-bla cells, forskolin, beta-lactamase FRET, potentiator mode; S1P1 agonist co-added at EC20, 2 nM; 100% = saturating reference agonist, 0% = basal; activation, % at 9.5 µM; 0.57% of 56,000 active; AID 449;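 active = activation above a cutoff set at the mean activation of all tested compounds plus 3 SD, cut at about 54% in these data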;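 note: forskolin at 4 µM as EC80 and the EC20 agonist is SEW2871; 100% = SEW2871 at its EC100 plus forskolin at EC80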
D1 mod confirm = D1 receptor (human) allosteric modulation, confirmed; shares compounds with D1 mod; AID 642; HEK293 D1 CRE-luciferase, dopamine EC30 potentiation; stronger effect = higher value; luminescence at 10 µM; 88% of 2,200 active;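 active = luminescence in either of two replicates above the same-plate mean plus 3 SD of the low-dose dopamine control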
D1 no dopamine = D1 (human) signaling in absence of dopamine. HEK293 D1 CRE-luciferase, luminescence, no dopamine; stronger effect = higher value. luminescence at 10 µM. shares compounds with D1 mod. 0.8% of 1,900 active; in the data active = luminescence above about 3900
Isoprot counter = isoproterenol response counter-screen activity for D1 modulators; shares compounds with D1 mod; HEK293 D1 CRE-luciferase, isoproterenol EC30 counter-screen; stronger effect = higher value; AID 647; luminescence at 10 µM; 63% of 2,200 active;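 active = luminescence in either replicate above plate mean of wells with a partly effective reference agonist dose plus 3 SD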;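 note: isoproterenol raises cAMP through native beta-adrenoceptor Gs so signal bypasses D1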
An asterisk follows results filed as active; nt = no result shown.

SMILES	S1P3 ag	D1 mod	M1 antag	M1 agonist	TNAP act DEA	S1P1 ag pot	D1 mod confirm	D1 no dopamine	Isoprot counter
Nc1cc(C(=O)c2cccs2)ccc1Cl	0	-0.01	0.015	1.3	0.9	2	nt	nt	nt
COc1nc(N2CCOCC2)nc(-n2cccc2)n1	0	17*	0.56	-0.33	0.9	-28	12956*	1432	5204*
CC(=O)Nc1c(C(=O)C2CC2)oc2ccccc12	-1	8.3*	0.25	0.89	0.9	0	13456*	1564	3536*
CC(NC(=O)c1ccnc(C(C)(C)C)c1)c1ccccc1 (stereo not given)	0	nt	0.52	-0.24	1	3	nt	nt	nt
O=C(O)CNC1=NCCC1	-1	0.36	-0.38	-0.54	0.9	-10	nt	nt	nt
C=CCNc1nc2c3ccccc3n(C(C)=O)c2s1	0	6.2*	0.65	0.57	0.9	-33	7816*	1416	2964*
COc1ccc(C2C(C#N)=C(N)Oc3n[nH]c(-c4ccccn4)c32)c(OC)c1OC (stereo not given)	0	11*	0.53	-0.76	1	-27	17692*	1644	5544*
CCCCc1c(O)nc(SCC(=O)NCCc2ccc(OC)c(OC)c2)[nH]c1=O	0	0.98	0.41	-0.87	0.9	-7	nt	nt	nt
Cn1c(SCC(=O)NCc2ccc3c(c2)OCO3)nnc1C1COc2ccccc2O1 (stereo not given)	0	-0.68	-0.13	0.068	0.9	21	nt	nt	nt
CC1CCCCN1c1nc(-c2ccncc2)nc2ccccc12 (stereo not given)	1	13*	-0.71	-0.27	0.9	-30	8444*	1504	3480*
Cc1ccc(N(CC(=O)Nc2ccc3c(c2)OCCO3)S(=O)(=O)c2c(C)n[nH]c2C)cc1	0	-0.32	0.42	0.49	1	14	nt	nt	nt
c1cc2c(cc1C1=Nn3c(nnc3C3CCCCC3)SC1)OCO2	-2	28*	0.91	2	0.8	-13	25488*	1768	13072*
COc1cc2c(cc1OC)C(C)N(C(=O)CCN1C(=O)C3C4C=CC(C4)C3C1=O)CC2 (stereo not given)	-1	-0.34	-0.026	0.27	1	-21	nt	nt	nt
COC(=O)c1ccccc1NC(=O)C1COc2ccccc2O1 (stereo not given)	1	nt	-0.067	0.5	0.9	10	nt	nt	nt
Cc1noc(C)c1CSCC(=O)OCC(=O)NC1CCCCC1	nt	0.0055	0.81	0.56	1	nt	nt	nt	nt
O=C(Nc1ccccc1C(=O)NCc1ccco1)c1ccccc1	0	5.3*	-0.65	0.93	0.9	-29	10828*	nt	2924*
CCOC(=O)c1ccc(CSc2nnc(N)s2)cc1	0	3.7*	0.22	-0.45	1	-4	10844*	nt	2972*
CSc1nncc(-c2ccc(F)c(F)c2)n1	-1	4.4*	0.56	0.22	0.9	-12	11748*	1704	3068
N#CCSc1nc2c(sc(=S)n2Cc2ccco2)c(=O)n1-c1ccc(F)cc1	nt	3*	0.41	1	0.9	nt	10848*	1572	2624
O=C(CCCn1c(=O)[nH]c2cc(Cl)ccc2c1=O)NCCCN1CCCC1=O	nt	0.06	-0.058	0.45	1.1	nt	nt	nt	nt
C/C=C/CSc1nc2c(c(=O)[nH]c(=O)n2C)n1C(C)C	0	6*	-0.54	-0.25	0.9	-50	12796*	1768	3356*
COc1cc2c(cc1OC)C(C)N(C(=O)C1COc3ccccc3O1)CC2 (stereo not given)	-1	7.3*	-0.76	1.3	0.9	10	19292*	1592	5644*
Cc1cccc(C)c1NC(=O)N1CCC(N2CCCCC2)CC1	0	0.15	-0.34	0.23	1	1	nt	nt	nt
O=C(CN1C(=O)c2ccccc2S1(=O)=O)NCCSC1CCCCC1	-1	-0.28	-0.79	0	0.9	10	nt	nt	nt
COc1ccc(-n2nc3c(c2NC(=O)c2cc4ccccc4oc2=O)CS(=O)(=O)C3)cc1	nt	1.6	1.3	-0.51	0.6	nt	nt	nt	nt
CCOCCCNC(=O)C(C)NS(=O)(=O)c1ccc(C)cc1 (stereo not given)	-1	-0.43	-0.57	-0.41	0.9	6	nt	nt	nt
